In ChEMBL document CHEMBL2321660, “Synthesis, characterization, and photoinduced antibacterial activity of porphyrin-type photosensitizers conjugated to the antimicrobial peptide apidaecin 1b” (J Med Chem, 2013):
Active and inactive are the calls of the source. No cut-off for these calls is given here. Residues, ends and D or L forms follow the SMILES beside them. *: point of attachment. Benzoyl(4-TriPhPorphyrinyl) = O=C(c1ccc(-c2c3nc(c(-c4ccccc4)c4ccc([nH]4)c(-c4ccccc4)c4nc(c(-c5ccccc5)c5ccc2[nH]5)C=C4)C=C3)cc1)*

Tests used:
Staphylococcus aureus [1] = assay: Antibacterial activity against methicillin-resistant Staphylococcus aureus ATCC BAA-44 assessed as cell death at 0.5 uM incubated for 60 mins in dark followed by blue light illumination; assay type: functional, organism-based
In short: (§1)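 Stationary-phase bacteria grown overnight in BHI at 37 °C, washed twice and resuspended in PBS pH 7.3 at ~2 × 10⁷ cells/mL. Dark incubation with PS at rt, unbound PS left in. Blue light (390−460 nm) at 15.2 mW/cm², 13.5 J/cm². Survivors counted as cfu from serial 10-fold dilutions plated in duplicate on BHI agar, 37 °C overnight. Dark, light-only and untreated controls.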

Staphylococcus aureus [2] = assay: Antibacterial activity against methicillin-resistant Staphylococcus aureus ATCC BAA-44 assessed as cell death at 50 to 500 nM incubated for 60 mins in dark followed by blue light illumination post compound washout; assay type: functional, organism-based
In short: (§2)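 Overnight BHI-grown stationary-phase bacteria in PBS pH 7.3 at ~2 × 10⁷ cells/mL, dark-incubated with PS at rt. Then centrifuged at 10000g for 5 min and washed three times in PBS before blue light (390−460 nm, 15.2 mW/cm², 13.5 J/cm²). Survival measured as cfu from serial dilutions plated in duplicate on BHI agar.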

Staphylococcus aureus [3] = assay: Drug uptake in methicillin-resistant Staphylococcus aureus ATCC BAA-44 at 1.5 uM incubated for 60 mins in dark followed by flow cytometry; assay type: ADME, organism-based; conditions: in vivo, 1 h
In short: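 Cells treated as for photoinactivation: 60 min dark incubation with PS, unwashed or after three PBS washings. Analysed by flow cytometry for cell-associated red fluorescence instead of being illuminated.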

Escherichia coli [4] = assay: Drug uptake in Escherichia coli ATCC 25922 at 5 uM incubated for 60 mins in dark followed by flow cytometry; assay type: ADME, organism-based; conditions: in vivo, 1 h
In short: (§3)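 Bacterial suspensions treated as for photoinactivation (5 μM, 60 min dark incubation at rt, either unwashed or washed three times with PBS) and then analysed for cell-associated red fluorescence by flow cytometry instead of being illuminated.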

Escherichia coli [5] = assay: Antibacterial activity against Escherichia coli ATCC 25922 assessed as cell death at 5 uM incubated for 15 to 120 mins in dark followed by blue light illumination; assay type: functional, organism-based; in short: as §1
Escherichia coli [6] = assay: Antibacterial activity against Escherichia coli ATCC 25922 assessed as cell death after 60 mins in dark followed by blue light illumination; assay type: functional, organism-based
In short: (§4)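 Dark incubation with PS at rt, then illumination either directly or after three PBS washes (10000g, 5 min). Survival by 10-fold serial dilution, duplicate plating on BHI agar, overnight colony count at 37 °C; dark, light-only and peptide-only controls.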

Escherichia coli [7] = assay: Antibacterial activity against Escherichia coli ATCC 25922 assessed as log reduction at 10 uM incubated for 60 mins in dark followed by blue light illumination post compound washout relative to control; assay type: functional, organism-based; in short: as §2
Escherichia coli [8] = assay: Antibacterial activity against Escherichia coli ATCC 25922 assessed as cell death at 5 to 10 uM incubated for 60 mins in dark followed by blue light illumination; assay type: functional, organism-based; in short: as §1
Staphylococcus aureus [9] = assay: Antibacterial activity against methicillin-resistant Staphylococcus aureus ATCC BAA-44 assessed as cell death at 50 to 500 nM incubated for 60 mins in dark followed by blue light illumination; assay type: functional, organism-based; in short: as §1
Staphylococcus aureus [10] = assay: Antibacterial activity against methicillin-resistant Staphylococcus aureus ATCC BAA-44 assessed as cell death at 0.5 uM incubated for 15 to 120 mins in dark followed by blue light illumination post compound washout; assay type: functional, organism-based; in short: as §2
Staphylococcus aureus [11] = assay: Antibacterial activity against methicillin-resistant Staphylococcus aureus ATCC BAA-44 assessed as cell death at 0.5 uM incubated for 15 to 120 mins in dark followed by blue light illumination; assay type: functional, organism-based; in short: as §1
Escherichia coli [12] = assay: Antibacterial activity against Escherichia coli ATCC 25922 assessed as cell death at 1.5 to 15 uM incubated for 60 mins in dark followed by blue light illumination post compound washout; assay type: functional, organism-based; in short: as §4
Escherichia coli [13] = assay: Antibacterial activity against Escherichia coli ATCC 25922 assessed as cell death at 5 uM incubated for 15 to 120 mins in dark followed by blue light illumination post compound washout; assay type: functional, organism-based; in short: as §2
Staphylococcus aureus [14] = assay: Antibacterial activity against methicillin-resistant Staphylococcus aureus ATCC BAA-44 assessed as cell death at 0.5 uM incubated for 60 mins in dark followed by blue light illumination post compound washout; assay type: functional, organism-based; in short: as §2
Escherichia coli [15] = assay: Antibacterial activity against Escherichia coli ATCC 25922 assessed as cell death at 10 uM incubated for 15 to 120 mins in dark followed by blue light illumination post compound washout; assay type: functional, organism-based; in short: as §4
Staphylococcus aureus [16] = assay: Antibacterial activity against methicillin-resistant Staphylococcus aureus ATCC BAA-44 assessed as log reduction in cell survival at 0.5 uM incubated for 60 mins in dark followed by blue light illumination; assay type: functional; in short: as §1
Escherichia coli [17] = assay: Antibacterial activity against Escherichia coli ATCC 25922 assessed as cell death at 10 uM incubated for 60 mins in dark followed by blue light illumination post compound washout; assay type: functional, organism-based; in short: as §4
Escherichia coli [18] = assay: Antibacterial activity against Escherichia coli ATCC 25922 assessed as cell death at 15 uM incubated for 60 mins in dark followed by blue light illumination relative to control; assay type: functional; in short: as §1
Escherichia coli [19] = assay: Antibacterial activity against Escherichia coli ATCC 25922 assessed as cell death at 10 uM incubated for 15 to 120 mins in dark followed by blue light illumination; assay type: functional, organism-based; in short: as §4
Staphylococcus aureus [20] = assay: Antibacterial activity against methicillin-resistant Staphylococcus aureus ATCC BAA-44 assessed as cell death at 10 uM incubated for 15 to 120 mins in dark followed by red light illumination; assay type: functional, organism-based
In short: (§5)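 Cells incubated with PS in the dark at rt in PBS pH 7.3 (~2 × 10⁷ cells/mL), unbound PS not removed. Red light (600−750 nm) delivered from above at 40 mW/cm², total 36 J/cm². Viability read as cfu after 10-fold serial dilution, duplicate plating on BHI agar, overnight at 37 °C.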

Escherichia coli [21] = assay: Antibacterial activity against Escherichia coli ATCC 25922 assessed as cell death after 60 mins in dark followed by red light illumination; assay type: functional, organism-based; in short: as §4
Staphylococcus aureus [22] = assay: Antibacterial activity against methicillin-resistant Staphylococcus aureus ATCC BAA-44 assessed as cell death at 10 uM incubated for 15 to 120 mins in dark followed by red light illumination post compound washout; assay type: functional, organism-based
In short: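 After dark incubation with PS in PBS at rt, cells pelleted at 10000g for 5 min and washed three times with PBS. Red light (600−750 nm, 40 mW/cm², 36 J/cm²). Surviving cfu counted on BHI agar plated in duplicate.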

Staphylococcus aureus [23] = assay: Antibacterial activity against methicillin-resistant Staphylococcus aureus ATCC BAA-44 assessed as cell death at 1.5 to 15 uM incubated for 60 mins in dark followed by red light illumination; assay type: functional, organism-based; in short: as §5
Escherichia coli [24] = assay: Drug uptake in Escherichia coli ATCC 25922 at 5 uM incubated for 60 mins in dark followed by flow cytometry post compound washout; assay type: ADME, organism-based; conditions: in vivo, 1 h; in short: as §3
Staphylococcus aureus [25] = assay: Antibacterial activity against methicillin-resistant Staphylococcus aureus ATCC BAA-44 assessed as cell death at 10 nM incubated for 15 to 120 mins in dark followed by blue light illumination; assay type: functional, organism-based; in short: as §1
Staphylococcus aureus [26] = assay: Antibacterial activity against methicillin-resistant Staphylococcus aureus ATCC BAA-44 assessed as cell death at 10 nM incubated for 15 to 120 mins in dark followed by blue light illumination post compound washout; assay type: functional, organism-based; in short: as §2

Row | Structure (SMILES) | Activity (Staphylococcus aureus [1]) | Activity (Staphylococcus aureus [2]) | Drug uptake (Staphylococcus aureus [3]) | Drug uptake (Escherichia coli [4]) | Activity (Escherichia coli [6]) | Activity (Staphylococcus aureus [9]) | Activity (Staphylococcus aureus [10]) | Activity (Staphylococcus aureus [11]) | Activity (Escherichia coli [12]) | Activity (Staphylococcus aureus [14]) | Activity (Escherichia coli [15]) | FC (Staphylococcus aureus [16]) | fold change (FC) (Escherichia coli [18]) | Activity (Escherichia coli [19]) | further results
1 | C[n+]1ccc(-c2c3nc(c(-c4cc[n+](C)cc4)c4ccc([nH]4)c(-c4ccc(C(=O)O)cc4)c4ccc([nH]4)c(-c4cc[n+](C)cc4)c4nc2C=C4)C=C3)cc1 | Active | inactive | Not Active | Not Active | Dose-dependent effect | Active | Active | Active | Active |  |  |  |  |  | Activity (Escherichia coli [5]): Active; Activity (Escherichia coli [7]): inactive; Activity (Escherichia coli [8]): Active; Activity (Escherichia coli [13]): Active
2 | CC[C@H](C)[C@H](NC(=O)[C@H](Cc1ccc(O)cc1)NC(=O)[C@@H](NC(=O)[C@@H]1CCCN1C(=O)[C@H](CCCNC(=N)N)NC(=O)[C@H](CC(N)=O)NC(=O)[C@H](CC(N)=O)NC(=O)CNC(=O)c1ccc(-c2c3nc(c(-c4ccccc4)c4ccc([nH]4)c(-c4ccccc4)c4nc(c(-c5ccccc5)c5ccc2[nH]5)C=C4)C=C3)cc1)C(C)C)C(=O)N1CCC[C@H]1C(=O)N[C@@H](CCC(N)=O)C(=O)N1CCC[C@H]1C(=O)N[C@@H](CCCNC(=N)N)C(=O)N1CCC[C@H]1C(=O)N1CCC[C@H]1C(=O)N[C@@H](Cc1cnc[nH]1)C(=O)N1CCC[C@H]1C(=O)N[C@@H](CCCNC(=N)N)C(=O)N[C@@H](CC(C)C)C(=O)O ({Benzoyl(4-TriPhPorphyrinyl)}-GNNRPVYIPQPRPPHPRL-OH) |  |  | Active | Active | Dose-dependent effect |  | Active | Active | Active | Active | Active | 3 | 4 | Active | Activity (Escherichia coli [17]): Active
3 | COC(=O)CCCC(=O)Nc1cc2[nH]c(cc2-c2ccccc2)c2nc(ccc3[nH]c(cc3-c3ccccc3)c3nc1C(c1ccccc1)=C3)C(c1ccccc1)=C2 |  |  |  |  |  |  |  |  |  |  |  |  |  |  | Activity (Staphylococcus aureus [20]): Active; Activity (Escherichia coli [21]): inactive; Activity (Staphylococcus aureus [22]): Active; Activity (Staphylococcus aureus [23]): Active
4 | CC(C)C[C@H](NC(=O)[C@H](CCCNC(=N)N)NC(=O)[C@@H]1CCCN1C(=O)[C@H](Cc1cnc[nH]1)NC(=O)[C@@H]1CCCN1C(=O)[C@@H]1CCCN1C(=O)[C@H](CCCNC(=N)N)NC(=O)[C@@H]1CCCN1C(=O)CNC(=O)c1ccc(-c2c3nc(c(-c4ccccc4)c4ccc([nH]4)c(-c4ccccc4)c4nc(c(-c5ccccc5)c5ccc2[nH]5)C=C4)C=C3)cc1)C(=O)O ({Benzoyl(4-TriPhPorphyrinyl)}-GPRPPHPRL-OH) |  |  | Active | Active | Dose-dependent effect |  | Active | Active | Active | Active | Active | 3 | 4 | Active | 
5 | O=C(O)c1ccc(-c2c3nc(c(-c4ccccc4)c4ccc([nH]4)c(-c4ccccc4)c4nc(c(-c5ccccc5)c5ccc2[nH]5)C=C4)C=C3)cc1 | Active | Active | Active | Not Active | inactive | Active |  |  |  |  |  |  |  |  | Drug uptake (Escherichia coli [24]): Not Active; Activity (Staphylococcus aureus [25]): Active; Activity (Staphylococcus aureus [26]): Active
